Assay outcomes as filed in PubChem BioAssay.
Ecoli rRNA inh – reduced GFP signal of wild-type E. coli, primary screen, bacterial rRNA inhibitor project, GFP/RFP fluorescence, OD600, single point; AID 720706, 2013; hit rate 1.6% among 350,000; E. coli WT GFP vs humanized-ribosome RFP mutants, 24 h; active compounds read low; DMSO median 0, no signal -100; GFP signal change (wild-type ribosome), % (no concentration beside the values);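 active = significant combined selectivity score with lowered wild-type GFP, culture density cut under 30%, mutant RFP and density less affected; inactive = any of these conditions unmet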
Vif imaging – HIV Vif self-association inhibitors, primary screen, imaging, HEK293T, single point; hit rate 0.35% among 340,000; inhibition, % at 7.49 µM; HEK293T cells, Vif self-association by quenched fluorescence, 24 h; in the data active = inhibition above about 50%, passing the limit was not always enough; inconclusive = no clear call, values can overlap the other calls; inactive = below about 31%
FN deposition inh – inhibitors of fibronectin matrix deposition, primary screen, AH1F cells, Alexa488-fibronectin fluorescence, plate reader. AH1F fibroblasts, overnight. AID 743247, 2014. inhibition, % at 12.6 µM. hit rate 0.086% among 350,000;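 active = mean inhibition across replicates of 30% or more, regardless of how many single replicates reach that level; inconclusive = mean under 30% yet at least half of replicates reach 30%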;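 also: positive control wells lacked labelled fibronectin entirely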
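Assay system: AH1F fibroblasts assembling fluorescent fibronectin matrix; Amount: 10000 AH1F cells per well; Buffer or medium: DMEM, 2% serum; Probe or stimulus: Alexa488-fibronectin, 24 nM final in well; Doses: single compound dose, delivered by pin transfer; Incubation: 1 h adhesion, overnight exposure; Measured by: fluorescence 485/525 nm; Read-out: fibronectin deposition inhibition.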
miR-122 sensor – miR-122 Renilla sensor signal increase in Huh7, primary screen, miR-122 inhibitor project, cell-based, single point, plate reader; activation (reporter increase), % at 12.5 µM; Huh7 miR-122 Renilla luciferase sensor, 48 h; neutral wells = 0, positive control = 100; AID 602342, 2012; hit rate 0.3% among 340,000;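 active = mean replicate activation score at least 90 and every replicate individually at or above 90; inconclusive = only one of the two criteria met; inactive = neither criterion met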;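 also: higher luciferase means less miR-122 activity so hits act as miR-122 inhibitors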
HIV Env fusion – inhibitors of HIV-1 Env-driven cell-cell fusion, primary screen, HeLa-JRFL effector, CEM21 target cells, luciferase. hit rate 1.1% among 360,000. inhibition, % at 12.3 µM;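 active = mean replicate inhibition score of at least 50 and every replicate individually at or above 50; inconclusive = only one of the two criteria met; inactive = mean below 50 and not all replicates reaching 50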;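 also: 0% = plate neutral controls and 100% = maraviroc near 300 nM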
S100A4 inh HTS – inhibitors of S100A4-myosin IIA peptide binding, primary screen, biochemical, fluorescence polarization, TAMRA-MyoIIA peptide; inhibition, % at 10.7 µM; hit rate 0.14% among 360,000; AID 652163, 2013;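 active = mean inhibition of at least 70% across replicates, with every replicate also reaching that level; inconclusive = mean inhibition reaches 70% but some replicates fall short; inactive = mean inhibition below 70%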
Target sequence (P26447 whole entry, looked up): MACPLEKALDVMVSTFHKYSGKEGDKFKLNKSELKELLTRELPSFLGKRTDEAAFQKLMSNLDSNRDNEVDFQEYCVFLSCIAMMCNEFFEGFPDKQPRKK
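Material: S100A4 monomer (human). Medium: Calcium-containing HEPES buffer, pH 7.2. Probe or stimulus: labelled myosin peptide probe, 5 nM. Compound dosing: one concentration per compound. Timing: polarization read 5 min after assay mix addition, stable 5–60 min. Benchmarks: DMSO as neutral control, TFP as positive control.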
* hit, by the source's call; [ ] = remark or other dose. A selection: hits, their analogues and other compounds. The true share with any hit is near 2.6%.

How did Cc1cc(S(=O)(=O)N(Cc2ccc(C(C)C)cc2)CC2CCCO2)ccc1-n1cnnn1 (stereo unspecified) do in these assays?
Ecoli rRNA inh: -21*; Vif imaging: -25; miR-122 sensor: 18; S100A4 inh HTS: 9

What do the screens show for `COc1ccc(CNCC(O)(c2ccc(F)cc2)c2ccc(F)cc2)cc1OC`?
Ecoli rRNA inh: 2; Vif imaging: -13; FN deposition inh: -3; miR-122 sensor: -9; HIV Env fusion: 42; S100A4 inh HTS: -16

How did C[C@@H]1CN([C@@H](C)CO)C(=O)c2ccccc2-c2ccccc2CO[C@@H]1CN(C)C(=O)Cc1ccccc1 do in these assays?
Ecoli rRNA inh: 0; FN deposition inh: 3

Results for CCC(=O)N1C[C@H](C)[C@H](OC)CN(C)C(=O)c2ccc(NC(=O)C3CCOCC3)cc2OC[C@H]1C ?
Ecoli rRNA inh: 0; FN deposition inh: -11; miR-122 sensor: 9[16.7 µM]; HIV Env fusion: -19[16.7 µM]

What do the screens show for `O=C(NC(=S)NCc1ccc2c(c1)OCO2)c1ccccc1`?
Ecoli rRNA inh: -17; Vif imaging: -15; FN deposition inh: 11; miR-122 sensor: 111*; S100A4 inh HTS: -4

What do the screens show for `CCC(=O)N1C[C@@H]2[C@H](c3ccccc31)[C@@H](CO)N2Cc1ccccc1F`?
Ecoli rRNA inh: 1; miR-122 sensor: -17[16.7 µM]; S100A4 inh HTS: 4

How did Cc1ccc(S(=O)(=O)N2CCN(C(=O)c3n[nH]c(=O)c4ccccc34)CC2)c(C)c1 do in these assays?
Ecoli rRNA inh: -3; Vif imaging: 53*; FN deposition inh: -4; S100A4 inh HTS: 8

Results for O=C(c1ccccc1)c1c(O)nc(-c2ccccc2)n(-c2ccccc2)c1=O ?
Ecoli rRNA inh: -25*; Vif imaging: 2; FN deposition inh: -3; S100A4 inh HTS: -4

What do the screens show for `COc1ccc(NC(=O)Nc2ccc3c(c2)C(=O)N([C@H](C)CO)C[C@H](C)[C@H](CN(C)Cc2ccc(Cl)c(Cl)c2)OCCCC[C@H](C)O3)cc1`?
Ecoli rRNA inh: 1; miR-122 sensor: -4[16.7 µM]; HIV Env fusion: 91*[16.7 µM]; S100A4 inh HTS: -14

Results for Cc1ccc(-c2noc(-c3ccccc3C(=O)NCc3ccco3)n2)cc1 ?
Ecoli rRNA inh: 6; Vif imaging: -12; FN deposition inh: 2; HIV Env fusion: 5; S100A4 inh HTS: 1

What do the screens show for `COCC(=O)N1C[C@H]2[C@@H](c3ccccc31)[C@@H](CO)N2C(=O)Nc1ccccc1F`?
Ecoli rRNA inh: 1; miR-122 sensor: 25[16.7 µM]; S100A4 inh HTS: 102*

How did Cc1cc(CNC(=S)Nc2ccc(Br)cc2Cl)nn1C do in these assays?
Ecoli rRNA inh: -47*; Vif imaging: -7; FN deposition inh: 2; HIV Env fusion: 5; S100A4 inh HTS: -3

What do the screens show for `NC(=NCc1ccco1)NC(=O)c1ccc(Cl)cc1`?
Ecoli rRNA inh: -25*; Vif imaging: 19; FN deposition inh: -7; miR-122 sensor: 7; HIV Env fusion: -29; S100A4 inh HTS: -2

How did Cc1ccc(S(=O)(=O)N(C)C[C@H]2Oc3ccc(NC(=O)Nc4ccc(C(F)(F)F)cc4)cc3CC(=O)N([C@@H](C)CO)C[C@H]2C)cc1 do in these assays?
Ecoli rRNA inh: 2; FN deposition inh: 3; miR-122 sensor: -4[16.7 µM]; HIV Env fusion: 94*[16.7 µM]; S100A4 inh HTS: 0

What do the screens show for `Cc1[nH]c2ccccc2c1C1(O)C(=O)N(C(C)C)c2ccccc21` (stereo unspecified)?
Vif imaging: 57*; FN deposition inh: 8; miR-122 sensor: 0; HIV Env fusion: 0

Results for COc1cccc(-c2csc(N3CCN(C(=O)Nc4ccccc4OC)CC3)n2)c1 ?
Ecoli rRNA inh: -21; Vif imaging: 122*; miR-122 sensor: -4; S100A4 inh HTS: 0

Results for CCCCOc1ncnc2c1[nH]c1ccccc12 ?
Ecoli rRNA inh: 2; Vif imaging: 88*; S100A4 inh HTS: 5

How did COc1ccc2c3c(n(C)c2c1)[C@@H](CO)N(C(=O)CN(C)C)CC31CN(Cc2cccnc2)C1 do in these assays?
Ecoli rRNA inh: -1

Results for Cc1cc2cc(CNC(=O)c3ccc(S(=O)(=O)N4CCCC4)cc3)ccc2n1C ?
Ecoli rRNA inh: 3; Vif imaging: -6; FN deposition inh: -12; miR-122 sensor: -9; HIV Env fusion: 30; S100A4 inh HTS: 121*

How did O=C(CNC(=O)C(c1ccccc1)c1ccccc1)N/N=C/c1ccc(O)c([N+](=O)[O-])c1 do in these assays?
Ecoli rRNA inh: -20*; Vif imaging: 5; FN deposition inh: 3; miR-122 sensor: 11; S100A4 inh HTS: -3

What do the screens show for `CO[C@H]1CN(C)C(=O)c2cc(NC(=O)NC(C)C)ccc2OC[C@H](C)N(C)C[C@@H]1C`?
Ecoli rRNA inh: -3; FN deposition inh: -9; miR-122 sensor: 0[16.7 µM]; S100A4 inh HTS: 12

What do the screens show for `O=C(c1cccc(F)c1)N1C[C@H]2[C@@H](c3ccccc31)[C@@H](CO)N2C(=O)c1ccc(F)cc1`?
Ecoli rRNA inh: 3; miR-122 sensor: 192*[16.7 µM]; S100A4 inh HTS: -30

What do the screens show for `CCNC(=O)C[C@H]1CC[C@H]2[C@@H](COC[C@@H](O)CN2C(=O)C2CC2)O1`?
Ecoli rRNA inh: -1; FN deposition inh: -7; miR-122 sensor: 3[16.7 µM]; S100A4 inh HTS: 5

How did COc1ccc(Br)cc1S(=O)(=O)N1CCCC1 do in these assays?
Vif imaging: -9; FN deposition inh: -1; miR-122 sensor: 21; HIV Env fusion: 8

What do the screens show for `COc1ccc(NC(=O)c2cc(-c3ccccc3Cl)on2)cc1OC`?
Ecoli rRNA inh: -1; Vif imaging: -1; FN deposition inh: 3; miR-122 sensor: -12; HIV Env fusion: 14; S100A4 inh HTS: -2

How did CCOC(=O)c1c(C)n(-c2ccc(C)cc2)c2c(C(C(C)=O)C(=O)O)c(Br)c(O)c(O)c12 (stereo unspecified) do in these assays?
Vif imaging: 44; miR-122 sensor: -7
